17 molecules from ChEMBL document CHEMBL1944513, “Synthesis of novel 2-mercapto benzothiazole and 1,2,3-triazole based bis-heterocycles: their anti-inflammatory and anti-nociceptive activities” (Eur J Med Chem, 2012) can be followed below.

Calls of active or inactive are those of the source. The calls are words filed in the database; no cut-off is given here.

A word on the inhibition in vivo: it is the percentage by which the read-out fell short of the control.

Test system in one data set: not listed separately
Briefly: Selectivity ratio of IC50 for human recombinant COX2 to IC50 for ram seminal vesicle COX1. The format is tissue-based.
Conditions: not given
The method, boiled down: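 COX-1 and COX-2 purified chromatographically. Peroxidase read-out from TMPD oxidation during PGG2 to PGH2 reduction. Mix: 100 mM Tris-HCl pH 8.0, hematin, 3 mM EDTA, […], test compound; 1 min preincubation at 25 °C; started with arachidonic acid plus TMPD. Rate from absorbance rise at 603 nm over first 25 s. Ratio is IC50 COX-2/IC50 COX-1.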
Take `CC1(C)O[C@H]2OC(Cn3cc(CSc4nc5ccccc5s4)nn3)[C@@H]3OC(C)(C)O[C@@H]3[C@@H]2O1` (stereo partly specified): the Ratio IC50 was 1.53.
The same measure, in the same setting: to `Cc1ccc(-c2cc(C(F)(F)F)nn2-c2ccc(S(N)(=O)=O)cc2)cc1` belongs 0.0028; to `Clc1ccc(-n2cc(CSc3nc4ccccc4s3)nn2)cc1`, 14.9.
In the case of `Fc1ccc(-n2cc(CSc3nc4ccccc4s3)nn2)cc1`, the Ratio IC50 is 0.441.
Still for that read-out and setting: to `O=[N+]([O-])c1cccc(-n2cc(CSc3nc4ccccc4s3)nn2)c1` belongs 5.21.

For a further data set, the system named is Rattus norvegicus. Briefly: Antiinflammatory activity in Albino Wistar rat assessed as inhibition of carrageenan-induced paw edema at equimolar dosage of Ibuprofen 10 mg/kg, po administered 1 hr before carrageenan challenge measured after 3 hrs by plethysmometer. The format is functional.
Conditions: not given
The method, boiled down:
(§1)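 Rats fasted 14 h with water only. Compounds given orally at dose equimolar to ibuprofen (10 mg/kg p.o.) 1 h before subplantar injection of 0.1 ml freshly prepared 1% carrageenan in saline into right hind paw. Control received 0.1 ml 0.9% saline orally. Change in paw volume (ml) at 3 and 5 h; % inhibition; one-way ANOVA with Dunnett's test.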
Regarding `CC1(C)O[C@H]2OC(Cn3cc(CSc4nc5ccccc5s4)nn3)[C@@H]3OC(C)(C)O[C@@H]3[C@@H]2O1` (stereo partly specified), the inhibition in vivo stood at 59.7%.
Consider `Clc1cccc(-n2cc(CSc3nc4ccccc4s3)nn2)c1`, for which the inhibition in vivo was 35%.
Still for that read-out and setting: to `Cc1ccccc1-n1cc(CSc2nc3ccccc3s2)nn1` belongs 47.3%; to `CC1(C)OCC(Cn2cc(CSc3nc4ccccc4s3)nn2)O1` (stereo unspecified), 53.3%; to `c1cncc(-n2cc(CSc3nc4ccccc4s3)nn2)c1`, 64%.
On the same count and under the same terms, to `c1ccc(-n2cc(CSc3nc4ccccc4s3)nn2)cc1` belongs 46.7%.
On to `Clc1ccc(-n2cc(CSc3nc4ccccc4s3)nn2)cc1`, for which the inhibition in vivo turned out to be 50%.
On the same count and under the same terms, to `Brc1ccc(-n2cc(CSc3nc4ccccc4s3)nn2)cc1` belongs 75%; to `Fc1ccc(-n2cc(CSc3nc4ccccc4s3)nn2)cc1`, 77.8%; to `OCC(O)Cn1cc(CSc2nc3ccccc3s2)nn1` (stereo unspecified), 56.7%.
For the molecule `O[C@@H]1[C@H](O)[C@@H](O)OC(Cn2cc(CSc3nc4ccccc4s3)nn2)[C@@H]1O` (stereo partly specified), the inhibition in vivo is 63.3%.
On the same count and under the same terms, for `CCOc1ccc(-n2cc(CSc3nc4ccccc4s3)nn2)cc1` the value was 38.3%; for `Clc1ccccc1-n1cc(CSc2nc3ccccc3s2)nn1`, 83.3%.
For the molecule `O=[N+]([O-])c1ccc(-n2cc(CSc3nc4ccccc4s3)nn2)cc1`, the inhibition in vivo amounted to 75%.
Still for that read-out and setting: to `O=[N+]([O-])c1cccc(-n2cc(CSc3nc4ccccc4s3)nn2)c1` belongs 11.7%.

For the next data set, the system named is Rattus norvegicus. The data set is described as follows: Antiinflammatory activity in Albino Wistar rat assessed as inhibition of carrageenan-induced paw edema at equimolar dosage of Ibuprofen 10 mg/kg, po administered 1 hr before carrageenan challenge measured after 5 hrs by plethysmometer. The format is functional.
Conditions: not given
The method, boiled down: as §1
A general note: The carrageenan paw model is a standard test of acute inflammation.
Regarding `CC1(C)O[C@H]2OC(Cn3cc(CSc4nc5ccccc5s4)nn3)[C@@H]3OC(C)(C)O[C@@H]3[C@@H]2O1` (stereo partly specified), the inhibition in vivo was 56.6%.
As for `Clc1cccc(-n2cc(CSc3nc4ccccc4s3)nn2)c1`, the inhibition in vivo turned out to be 39.6%.
On the same count and under the same terms, to `Cc1ccccc1-n1cc(CSc2nc3ccccc3s2)nn1` belongs 43.4%; to `CC1(C)OCC(Cn2cc(CSc3nc4ccccc4s3)nn2)O1` (stereo unspecified), 49%.
The same measure, in the same setting: for `c1cncc(-n2cc(CSc3nc4ccccc4s3)nn2)c1` the value was 56%.
As to `c1ccc(-n2cc(CSc3nc4ccccc4s3)nn2)cc1`, the inhibition in vivo is 32.1%.
Take `Clc1ccc(-n2cc(CSc3nc4ccccc4s3)nn2)cc1`: the inhibition in vivo was 43.4%.
On to `Brc1ccc(-n2cc(CSc3nc4ccccc4s3)nn2)cc1`, for which the inhibition in vivo came out at 59.2%.
On to `Fc1ccc(-n2cc(CSc3nc4ccccc4s3)nn2)cc1`, for which the inhibition in vivo was 81.1%.
Still for that read-out and setting: for `OCC(O)Cn1cc(CSc2nc3ccccc3s2)nn1` (stereo unspecified) the value was 52.8%.
The same measure, in the same setting: for `O[C@@H]1[C@H](O)[C@@H](O)OC(Cn2cc(CSc3nc4ccccc4s3)nn2)[C@@H]1O` (stereo partly specified) the value was 60.4%; for `CCOc1ccc(-n2cc(CSc3nc4ccccc4s3)nn2)cc1`, 34%.
As for `Clc1ccccc1-n1cc(CSc2nc3ccccc3s2)nn1`, the inhibition in vivo stood at 78.1%.
Consider `O=[N+]([O-])c1ccc(-n2cc(CSc3nc4ccccc4s3)nn2)cc1`, for which the inhibition in vivo was found to be 65.5%.
The same measure, in the same setting: to `O=[N+]([O-])c1cccc(-n2cc(CSc3nc4ccccc4s3)nn2)c1` belongs 21.5%.

A further data set concerns Rattus norvegicus. Briefly: Antiinflammatory activity in Albino Wistar rat assessed as inhibition of carrageenan-induced paw edema at equimolar dosage of Ibuprofen 10 mg/kg, po administered 1 hr before carrageenan challenge by plethysmometer. The following applies: TDE = time-dependent effect, at 10 mg/kg. The format is functional, organism-based. Also on record: dose 10 mg/kg. An outline of the steps:
as §1
As to `Brc1ccc(-n2cc(CSc3nc4ccccc4s3)nn2)cc1`, the inhibition result is “tde”.
For the molecule `Fc1ccc(-n2cc(CSc3nc4ccccc4s3)nn2)cc1`, the inhibition entry was “tde”.
Still for that read-out and setting: for `Clc1ccccc1-n1cc(CSc2nc3ccccc3s2)nn1` the value was “tde”.
Turning to `O=[N+]([O-])c1ccc(-n2cc(CSc3nc4ccccc4s3)nn2)cc1`, the inhibition result is “tde”.

The subject of a further data set is Mus musculus. Briefly: Analgesic activity in mouse assessed as inhibition of acetic acid-induced writhing at equimolar dosage of Ibuprofen 10 mg/kg, po administered 30 mins before to acetic acid challenge measured for 20 mins relative to control. The following applies: at 10 mg/kg. Also on record: dose 10 mg/kg. The format is functional, organism-based. The method, boiled down:
(§2)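 Writhing induced in mice by intraperitoneal 0.6% (v/v) acetic acid (80 mg/kg). Compounds given orally at dose equimolar to ibuprofen 10 mg/kg, 30 min before stimulus; ibuprofen 10 mg/kg orally as reference. Six animals per group.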
In the case of `Brc1ccc(-n2cc(CSc3nc4ccccc4s3)nn2)cc1`, the inhibition entry is “Active”.
For the molecule `Fc1ccc(-n2cc(CSc3nc4ccccc4s3)nn2)cc1`, the inhibition entry was “Active”.
Same read-out and setting: for `Clc1ccccc1-n1cc(CSc2nc3ccccc3s2)nn1` the value was “Active”.
Same read-out and setting: for `O=[N+]([O-])c1ccc(-n2cc(CSc3nc4ccccc4s3)nn2)cc1` the value was “Active”.

Another data set concerns Rattus norvegicus. Briefly: Ulcerogenicity in Albino Wistar rat assessed as gastric ulceration at equimolar dosage of Ibuprofen 30 mg/kg, po relative to control. The format is toxicity, organism-based, Stomach. Also on record: dose 30 mg/kg, route oral. The settings on record: in vivo. The method, boiled down:
(§3)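 Oral dosing at three times the anti-inflammatory dose: ibuprofen 30 mg/kg or equimolar test compound. Three animals per group, sacrificed afterwards. Stomach wall sections stained with haematoxylin-eosin and examined at 10x and 40x for mucosal, submucosal and epithelial damage.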
As to `Brc1ccc(-n2cc(CSc3nc4ccccc4s3)nn2)cc1`, the Activity result was “Non-toxic”.
On the same count and under the same terms, to `Fc1ccc(-n2cc(CSc3nc4ccccc4s3)nn2)cc1` belongs “Non-toxic”.
The same measure, in the same setting: to `Clc1ccccc1-n1cc(CSc2nc3ccccc3s2)nn1` belongs “Non-toxic”.
Turning to `O=[N+]([O-])c1ccc(-n2cc(CSc3nc4ccccc4s3)nn2)cc1`, the Activity result is on record as “Non-toxic”.

For a further data set, the system named is Mus musculus. The data set is described as follows: Ulcerogenicity in mouse assessed as gastric ulceration at equimolar dosage of Ibuprofen 30 mg/kg, po relative to control. The format is toxicity, organism-based, Stomach. The following applies: in vivo. On the set-up: dose 30 mg/kg, route oral.
Regarding `Brc1ccc(-n2cc(CSc3nc4ccccc4s3)nn2)cc1`, the Activity entry is recorded as “Non-toxic”.
Same read-out and setting: for `Fc1ccc(-n2cc(CSc3nc4ccccc4s3)nn2)cc1` the value was “Non-toxic”; for `Clc1ccccc1-n1cc(CSc2nc3ccccc3s2)nn1`, “Non-toxic”; for `O=[N+]([O-])c1ccc(-n2cc(CSc3nc4ccccc4s3)nn2)cc1`, “Non-toxic”.

In the next data set the test system is Mus musculus. The data set is described as follows: Analgesic activity in mouse assessed as inhibition of acetic acid-induced writhing at 10 mg/kg, po administered 30 mins before to acetic acid challenge measured for 20 mins relative to control. On the set-up: dose 10 mg/kg.
Conditions: not given
The format is functional, organism-based. An outline of the steps:
as §2
As for `CC(C)Cc1ccc(C(C)C(=O)O)cc1` (stereo unspecified) [IBUPROFEN], the inhibition result is “Active”.

The subject of a further data set is Rattus norvegicus. The data set is described as follows: Antiinflammatory activity in Albino Wistar rat assessed as inhibition of carrageenan-induced paw edema at 10 mg/kg, po administered 1 hr before carrageenan challenge measured after 3 hrs by plethysmometer. The format is functional.
Conditions: not given
An outline of the steps: as §1
Take `CC(C)Cc1ccc(C(C)C(=O)O)cc1` (stereo unspecified) [IBUPROFEN]: the inhibition in vivo at 10 mg/kg stood at 69.5%.

The subject of a further data set is Rattus norvegicus. The data set is described as follows: Antiinflammatory activity in Albino Wistar rat assessed as inhibition of carrageenan-induced paw edema at 10 mg/kg, po administered 1 hr before carrageenan challenge measured after 5 hrs by plethysmometer. The format is functional.
Conditions: not given
An outline of the steps: as §1
`CC(C)Cc1ccc(C(C)C(=O)O)cc1` (stereo unspecified) [IBUPROFEN]: the inhibition in vivo at 10 mg/kg was found to be 71.7%.

In a further data set the test system is Rattus norvegicus. The data set is described as follows: Ulcerogenicity in Albino Wistar rat assessed as gastric ulceration at 30 mg/kg, po relative to untreated control. The format is toxicity, organism-based, Stomach. Also on record: dose 30 mg/kg, route oral. The following applies: in vivo. An outline of the steps: as §3
On to `CC(C)Cc1ccc(C(C)C(=O)O)cc1` (stereo unspecified) [IBUPROFEN], for which the Activity entry is listed as “Toxic”.

Another data set has as its system Mus musculus. The data set is described as follows: Ulcerogenicity in mouse assessed as gastric ulceration at 30 mg/kg, po relative to untreated control. The settings on record: in vivo. The format is toxicity, organism-based, Stomach. On the set-up: dose 30 mg/kg, route oral.
With `CC(C)Cc1ccc(C(C)C(=O)O)cc1` (stereo unspecified) [IBUPROFEN], the Activity entry is “Toxic”.
